Consider 30 molecules from ChEMBL document CHEMBL1137938, “Affinity and intrinsic efficacy (IE) of 5'-carbamoyl adenosine analogues for the A1 adenosine receptor--efforts towards the discovery of a chronic ventricular rate control agent for the treatment of atrial fibrillation (AF)” (Bioorg Med Chem Lett, 2004).

For orientation: EC50 means the concentration giving half of the maximal effect. Low readings indicate an effect from little substance, high ones a need for much substance. For orientation: share remaining means the share of the starting amount still present when the sample was taken. A lower share remaining goes with more turnover. As a reminder, the AUC is the area under the concentration-time curve, a measure of exposure. A lower AUC goes with less exposure. Usually Cmax stands for the maximum level reached in the sampled fluid or tissue. For orientation: half-life means the time needed for the level to fall by half in the phase considered. A lower half-life goes with rapid decline.

For series [1], the species on record is Cavia porcellus. The series is described as follows: Agonist-induced SH prolongation in guinea pig isolated heart was determined; 3-5 uM (Partial agonist). In kind it is functional.
Series [2] deals with Adenosine receptor A1 (Mesocricetus auratus). In words: Stimulation of binding of [35S]GTP uM).
Series [3] is described as follows: Amount of tecadenoson present after 30 min in the liver S-9 assay as determined by mass specanalysis. In kind it is ADME, tissue-based. Particulars: human, 0.5 h.
Series [4] can be described thus: Compound remaining after incubation with 2 mg/mL of human liver microsomes at 37 degrees C for 30 min in a pH 7.4, 0.05 M phosphate buffer. The series is classed as ADME, Microsome. The gist of the method: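 Incubation with human liver microsomes at 2 mg/mL, 37 C, 30 min, in 0.05 M phosphate buffer pH 7.4 containing 5 mM MgCl2 and 2 mM NADPH; percentage of parent compound remaining recorded.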

The species named for series [5] is Cavia porcellus. In words: Agonist-induced SH prolongation in guinea pig isolated heart was determined; 0.5-0.51 uM (Partial agonist). The series is classed as functional.
For series [6], the species on record is Cavia porcellus. In words: Agonist-induced SH prolongation in guinea pig isolated heart was determined; 3-5 uM (Full agonist). In kind it is functional.
The nature of series [7]: Concentration in rat plasma after 5 mg/kg oral gavage for 8 hours. In kind it is ADME, organism-based. More on the design: dose 5 mg/kg, route oral. The procedure, abridged:
(§1)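 Rats dosed by oral gavage with parent at 5 mg/kg, or with bis-acetate prodrug at molar equivalents. Parent concentration in plasma followed over time. Cmax and AUC taken from the plasma profile. Oral bioavailability derived from AUC measurements.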

Series [8] can be described thus: Maximum concentration in rat plasma after 5 mg/kg oral gavage. The series is classed as ADME, organism-based. Set-up: dose 5 mg/kg, route oral. The procedure, abridged: as §1
Series [9] is described as follows: Amount of tecadenoson present after 30 min in the liver S-9 assay as determined by mass specanalysis; trace. The series is classed as ADME, tissue-based. Particulars: human, 0.5 h.
Series [10] is described as follows: Bioavailability in rat after 5 mg/kg oral gavage. The series is classed as ADME, organism-based. As to conditions: in vivo, read-out: Bioavailabiility. The procedure, abridged:
as §1

The nature of series [11]: Plasma half life in rat after 5 mg/kg oral gavage; 6-8 hours. In kind it is ADME, organism-based. Set-up: dose 5 mg/kg, route oral.
The species entered for series [12] is Cavia porcellus. The series is described as follows: Agonist-induced SH prolongation in guinea pig isolated heart was determined. The series is classed as functional.
For series [13], the species on record is Cavia porcellus. The series is described as follows: Agonist-induced SH prolongation in guinea pig isolated heart was determined; Inactive. In kind it is functional.
The nature of series [14]: Amount of tecadenoson present after 30 min in the liver S-9 assay as determined by mass specanalysis; 1-2. The series is classed as ADME, tissue-based. As to conditions: human, 0.5 h.
The species named for series [15] is Cavia porcellus. The series is described as follows: Agonist-induced SH prolongation in guinea pig isolated heart was determined; 0.5-1 uM (Partial agonist). In kind it is functional, organism-based.
The nature of series [16]: Amount of tecadenoson present after 30 min in the liver S-9 assay as determined by mass specanalysis; -0.5 to 1. In kind it is ADME, tissue-based. As to conditions: human, 0.5 h.

SMILES strings stand for the structures.

In the case of `O=C(NC1CCCC1)OC[C@H]1OC(n2cnc3c(N[C@@H]4CCOC4)ncnc32)[C@H](O)[C@@H]1O` (stereo not given in full), in the series filed under Cavia porcellus [1], the EC50 was 5 µM. Consider `CC(C)NC(=O)OC[C@H]1OC(n2cnc3c(N[C@@H]4CCOC4)ncnc32)[C@H](O)[C@@H]1O` (stereo not given in full), for which the [35S]GTPγS binding stimulation (% of CPA) in series [2] amounted to 91%.

The molecule `O=C(NCc1ccccc1)OC[C@H]1OC(n2cnc3c(N[C@@H]4CCOC4)ncnc32)[C@H](O)[C@@H]1O` (stereo not given in full) showed a [35S]GTPγS binding stimulation (% of CPA) in [2] of 44%. In the case of `O[C@@H]1[C@@H](COC(=S)NC2CCC2)OC(n2cnc3c(N[C@@H]4CCOC4)ncnc32)[C@@H]1O` (stereo not given in full), the [35S]GTPγS binding stimulation (% of CPA) in [2] turned out to be 79%.

In series [2], `O[C@@H]1[C@@H](COC(=S)NC2CCCCC2)OC(n2cnc3c(N[C@@H]4CCOC4)ncnc32)[C@@H]1O` (stereo not given in full) displayed a [35S]GTPγS binding stimulation (% of CPA) of 82%. As to `C=CCNC(=S)OC[C@H]1OC(n2cnc3c(N[C@@H]4CCOC4)ncnc32)[C@H](O)[C@@H]1O` (stereo not given in full), in [2], the [35S]GTPγS binding stimulation (% of CPA) stood at 78%.

In turn, `CCNC(=O)OC[C@H]1OC(n2cnc3c(N[C@@H]4CCOC4)ncnc32)[C@H](O)[C@@H]1O` (stereo not given in full) returned a [35S]GTPγS binding stimulation (% of CPA) in [2] of 80%. On to `CNC(=S)OC[C@H]1OC(n2cnc3c(N[C@@H]4CCOC4)nc(Cl)nc32)[C@H](O)[C@@H]1O` (stereo not given in full), for which the Activity in [3] turned out to be 0%. In [4], this molecule showed an amount remaining at 0.5 h of 62%. Besides, the midpoint of the response in the series filed under Cavia porcellus [5], the EC50, lay at 0.51 µM. Also, in series [2], the [35S]GTPγS binding stimulation (% of CPA) is 77%.

Regarding `CCNC(=S)OC[C@H]1OC(n2cnc3c(N[C@@H]4CCOC4)ncnc32)[C@H](O)[C@@H]1O` (stereo not given in full), in the series listed under Cavia porcellus [6], the response was half-maximal at 5 µM (EC50). The [35S]GTPγS binding stimulation (% of CPA) in [2] amounted to 77%.

For the molecule `CNC(=O)OC[C@H]1OC(n2cnc3c(N[C@@H]4CCOC4)ncnc32)[C@H](OC(C)=O)[C@@H]1OC(C)=O` (stereo not given in full), in series [7], the AUC at 8 h came out at 1340 ng·h/mL. Besides, the Cmax in series [8] came out at 647 ng/mL. Turning to `CC(C)NC(=S)OC[C@H]1OC(n2cnc3c(N[C@@H]4CCOC4)ncnc32)[C@H](O)[C@@H]1O` (stereo not given in full), the [35S]GTPγS binding stimulation (% of CPA) in series [2] was 84%. For the molecule `CNC(=O)OC[C@H]1OC(n2cnc3c(N[C@@H]4CCOC4)ncnc32)[C@H](O)[C@@H]1O` (stereo not given in full), the EC50 in the series filed under Cavia porcellus [1] is 5 µM. Besides, in series [9], the Activity result is “Partially active”. Moreover, the AUC at 8 h in series [7] came to 698 ng·h/mL. Moreover, the bioavailability in [10] was determined as 9%. The molecule further registered a share remaining at 0.5 h in series [4] of approximately 100%. Besides, the Cmax in [8] was determined as 305 ng/mL. Moreover, in [11], the half-life is 8 h.

As to `CNC(=O)OC[C@H]1OC(n2cnc3c(N[C@@H]4CCOC4)nc(Cl)nc32)[C@H](O)[C@@H]1O` (stereo not given in full), the response in the series listed under Cavia porcellus [1] was half-maximal at 5 µM (EC50). The molecule also yielded a [35S]GTPγS binding stimulation (% of CPA) in [2] of 77%.

Turning to `O=C(NC1CCCC1)OC[C@H]1OC(n2cnc3c(N[C@@H]4CCOC4)nc(Cl)nc32)[C@H](O)[C@@H]1O` (stereo not given in full), the 50% effective concentration (EC50) in the series filed under Cavia porcellus [1] came to 5 µM. Also, the [35S]GTPγS binding stimulation (% of CPA) in [2] amounted to 69%. The molecule `CCCCNC(=O)OC[C@H]1OC(n2cnc3c(N[C@@H]4CCOC4)ncnc32)[C@H](O)[C@@H]1O` (stereo not given in full) gave an EC50 in the series filed under Cavia porcellus [12] of more than 5 µM. Besides, the [35S]GTPγS binding stimulation (% of CPA) in [2] was found to be 49%. Molecule `CN(C)C(=S)OC[C@H]1OC(n2cnc3c(N[C@@H]4CCOC4)ncnc32)[C@H](O)[C@@H]1O` (stereo not given in full) registered a [35S]GTPγS binding stimulation (% of CPA) in series [2] of 85%.

Turning to `O=C(NC1CCCCC1)OC[C@H]1OC(n2cnc3c(N[C@@H]4CCOC4)ncnc32)[C@H](O)[C@@H]1O` (stereo not given in full), the [35S]GTPγS binding stimulation (% of CPA) in series [2] worked out at 80%. `CCCNC(=O)OC[C@H]1OC(n2cnc3c(N[C@@H]4CCOC4)ncnc32)[C@H](O)[C@@H]1O` (stereo not given in full) returned a [35S]GTPγS binding stimulation (% of CPA) in series [2] of 73%. With `CCNC(=S)OC[C@H]1OC(n2cnc3c(N[C@@H]4CCOC4)nc(Cl)nc32)[C@H](O)[C@@H]1O` (stereo not given in full), the Activity in series [3] is given as 0%. Moreover, the amount remaining at 0.5 h in series [4] was 41%. Also, a half-maximal response in the series listed under Cavia porcellus [5] (EC50) required 0.51 µM. The [35S]GTPγS binding stimulation (% of CPA) in series [2] worked out at 84%.

For the molecule `C=CCNC(=O)OC[C@H]1OC(n2cnc3c(N[C@@H]4CCOC4)ncnc32)[C@H](O)[C@@H]1O` (stereo not given in full), the [35S]GTPγS binding stimulation (% of CPA) in series [2] was determined as 48%. The same measure, in the same setting: as for `CN(C)C(=O)OC[C@H]1OC(n2cnc3c(N[C@@H]4CCOC4)ncnc32)[C@H](O)[C@@H]1O` (stereo not given in full), the figure is 87%. In series [2], `O=C(NC1CCC1)OC[C@H]1OC(n2cnc3c(N[C@@H]4CCOC4)ncnc32)[C@H](O)[C@@H]1O` (stereo not given in full) showed a [35S]GTPγS binding stimulation (% of CPA) of 67%.

In series [2], `O[C@@H]1[C@@H](COC(=S)NCc2ccccc2)OC(n2cnc3c(N[C@@H]4CCOC4)ncnc32)[C@@H]1O` (stereo not given in full) gave a [35S]GTPγS binding stimulation (% of CPA) of 93%. The molecule `O[C@@H]1[C@@H](COC(=S)NC2CCCC2)OC(n2cnc3c(N[C@@H]4CCOC4)ncnc32)[C@@H]1O` (stereo not given in full) had an EC50 in the series listed under Cavia porcellus [6] of 5 µM. For the same molecule, the [35S]GTPγS binding stimulation (% of CPA) in series [2] was found to be 95%. Take `OC[C@H]1O[C@@H](n2cnc3c(N[C@@H]4CCOC4)ncnc32)[C@H](O)[C@@H]1O` [TECADENOSON]: the EC50 in the series listed under Cavia porcellus [1] is less than 0.5 µM.

Molecule `O=C(NC1CC1)OC[C@H]1OC(n2cnc3c(N[C@@H]4CCOC4)ncnc32)[C@H](O)[C@@H]1O` (stereo not given in full) had a [35S]GTPγS binding stimulation (% of CPA) in series [2] of 82%.

On to `CCCCNC(=S)OC[C@H]1OC(n2cnc3c(N[C@@H]4CCOC4)ncnc32)[C@H](O)[C@@H]1O` (stereo not given in full), for which the EC50 entry in the series filed under Cavia porcellus [13] is “Not Active”. Besides, the [35S]GTPγS binding stimulation (% of CPA) in [2] was determined as 70%. As to `O[C@@H]1[C@@H](COC(=S)NC2CC2)OC(n2cnc3c(N[C@@H]4CCOC4)ncnc32)[C@@H]1O` (stereo not given in full), the [35S]GTPγS binding stimulation (% of CPA) in series [2] was 82%. With `CCCNC(=S)OC[C@H]1OC(n2cnc3c(N[C@@H]4CCOC4)ncnc32)[C@H](O)[C@@H]1O` (stereo not given in full), the amount remaining at 0.5 h in series [4] is 98%. In series [14], the Activity is listed as 2%. In the series filed under Cavia porcellus [15], this molecule came in with an EC50 of 1 µM. Moreover, the [35S]GTPγS binding stimulation (% of CPA) in series [2] is 89%. With `CNC(=S)OC[C@H]1OC(n2cnc3c(N[C@@H]4CCOC4)ncnc32)[C@H](O)[C@@H]1O` (stereo not given in full), in [16], the Activity came to 1%. Further, the share remaining at 0.5 h in series [4] turned out to be 99%. In the series filed under Cavia porcellus [5], this molecule came in with an EC50 of 0.51 µM. Further, the [35S]GTPγS binding stimulation (% of CPA) in series [2] worked out at 77%.
